Results from different studies.
Target: Acetylcholinesterase (ACHE, Homo sapiens, UniProt P22303)
Read-out: enzyme activity
Action: inhibitor

SMILES | technique | pH | IC50 [nM]
C=CCn1c2cc(OC(=O)CCCCN3CCN(Cc4cccc(C(F)(F)F)c4)CC3)ccc2c2ccnc(C)c21 | Ellman | – | 748
O=c1[nH]cc(Br)c(=O)[nH]1 | Ellman | – | 151
CN1CCN(CCOc2ccc3occc(=O)c3c2)CC1 | Ellman | pH 7.4 | 72900
CCCCNc1ccc(C(=O)OCCN(CC)CC)cc1 | – | – | 18700
C=CCn1c2cc(OC(=O)CCCCN3CCN(Cc4ccccc4Cl)CC3)ccc2c2ccnc(C)c21 | Ellman | – | 116
CNC(=O)Oc1cccc2c1OC(C)(C)O2 | Ellman | – | 182
C#CCNc1nc(NCCCCC2CCN(Cc3ccccc3)CC2)c(C#N)c(-c2ccccc2)c1C#N | Ellman | – | 6
c1cc(CN2CCCCC2)cc(OCCCNc2nc3ccccc3s2)c1 | – | – | 22600
C=CCn1c2cc(OC(=O)CCCCN3CCN(Cc4ccc(C)cc4)CC3)ccc2c2ccnc(C)c21 | Ellman | – | 12.6
c1ccc2c(c1)[I+]c1ccccc1-2 | – | – | 16100
CCOP(=O)(OCC)Oc1ccc2c(C)c(Cl)c(=O)oc2c1 | Ellman | – | 111
Cn1ccc(=O)n(C)c1=O | Ellman | – | 388
C=CCn1c2cc(OC(=O)CCCCN3CCN(Cc4ccccc4)CC3)ccc2c2ccnc(C)c21 | Ellman | – | 58.8
O=c1[nH]cc(CO)c(=O)[nH]1 | Ellman | – | 205
C#CCNc1nc(NCCCC2CCN(Cc3ccccc3)CC2)c(C#N)cc1C#N | Ellman | – | 1
C=CCn1c2cc(OC(=O)CCCCN3CCN(Cc4ccccc4C)CC3)ccc2c2ccnc(C)c21 | Ellman | – | 15.7
CNC(=O)Oc1cccc2c1OC(C)(C)C2 | Ellman | – | 38
CN1CCN(CCCOc2ccc3occc(=O)c3c2)CC1 | Ellman | pH 7.4 | 65100
O=C(NCCCNc1c2c(nc3ccccc13)CCCC2)c1ccccc1O | Ellman | – | 1020
CS(=O)(=O)n1cc(Br)c(=O)[nH]c1=O | Ellman | – | 111
O=C(CN1C2=NCCN2c2ccccc21)c1ccc(-c2ccccc2)cc1 | – | – | 19500
CCC(CC)CSc1ccccc1OC(=O)NC | Ellman | – | 5130
C=CCn1c2cc(OC(=O)CCCCN3CCN(Cc4ccc(Cl)cc4)CC3)ccc2c2ccnc(C)c21 | Ellman | – | 280
